Series [1] has as its system MCF7. Kind of series: Downregulation of ERalpha expression in human MCF7 cells at 0.5 uM incubated for 24 hrs by Western blot assay. It counts as functional, cell-based. In short, it runs like this: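 MCF-7 cells were kept in phenol red-free DMEM/F12 with 10% serum for 72 h before plating, then treated at 125, 250 and 500 nM for 24 h. Cells were lysed in RIPA buffer, protein was measured by BCA, and equal amounts were run on 10% SDS-PAGE and transferred to PVDF. ERα band intensity was normalized to GAPDH in each repeat.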
(Immunoblotting shows a protein as a band on a membrane.)

Series [2] deals with MCF7. Kind of series: Antiproliferative activity against human MCF7 cells assessed as reduction in cell growth incubated for 48 hrs by CCK8 assay. It counts as functional, cell-based. The settings on record: MCF7, 48 h. In short, it runs like this: (§1)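 CCK-8 viability assay. Cells seeded at 4000/well in 10% FBS medium for 24 h, then given compound diluted from DMSO stocks into 2% FBS medium at 100, 50, 25, 12.5, 6.25 and 3.125 µM (0.1% DMSO final). After 48 h, CCK-8 was added (0.5 mg/mL) for 2 h at 37 °C and OD450 read. Triplicates; IC50 fitted from mean viability.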
A general note: Tetrazolium dyes change colour on reduction, which living cells bring about.

The next series deals with Ishikawa. In words: Antiproliferative activity against human Ishikawa cells assessed as reduction in cell growth incubated for 48 hrs by CCK8 assay. Format: functional, cell-based. In short, it runs like this: as §1
For another series, the system named is MDA-MB-231. In words: Antiproliferative activity against human MDA-MB-231 cells assessed as reduction in cell growth incubated for 48 hrs by CCK8 assay. The conditions noted are these: MDA-MB-231, 48 h. It counts as functional, cell-based. A digest of the protocol: as §1
In series [3] the test system is MCF7. In words: Downregulation of ERalpha expression in human MCF7 cells at 5 uM incubated for 24 hrs by DAPI staining based immunofluorescence microscopy. It counts as functional, cell-based. A digest of the protocol:
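MCF-7 cells on glass slides treated 24 h at 5 µM, washed with PBS and fixed with pre-cooled acetone. ERα immunostained with a red fluorescent label, nuclei counterstained with DAPI; ERα fluorescence intensity quantified.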

Series [4] addresses T1, Estrogen receptor (Homo sapiens) (UniProt P03372).
T1 sequence (whole entry): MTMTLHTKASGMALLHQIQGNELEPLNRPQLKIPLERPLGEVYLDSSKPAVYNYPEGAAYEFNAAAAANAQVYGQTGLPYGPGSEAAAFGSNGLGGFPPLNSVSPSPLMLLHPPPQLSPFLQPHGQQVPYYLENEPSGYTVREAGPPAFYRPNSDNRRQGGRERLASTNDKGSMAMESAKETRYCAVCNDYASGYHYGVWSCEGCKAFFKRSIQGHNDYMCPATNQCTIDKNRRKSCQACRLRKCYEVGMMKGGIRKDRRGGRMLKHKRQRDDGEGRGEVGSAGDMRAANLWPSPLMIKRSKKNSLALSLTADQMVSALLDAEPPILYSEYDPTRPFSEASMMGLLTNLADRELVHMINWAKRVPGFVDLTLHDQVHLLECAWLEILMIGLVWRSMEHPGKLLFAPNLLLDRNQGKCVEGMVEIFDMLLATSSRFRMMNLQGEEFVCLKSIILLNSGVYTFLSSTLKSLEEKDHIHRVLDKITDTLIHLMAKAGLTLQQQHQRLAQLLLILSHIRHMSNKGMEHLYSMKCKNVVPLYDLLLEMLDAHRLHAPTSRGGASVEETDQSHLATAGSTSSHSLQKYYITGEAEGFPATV
Kind of series: Covalent antagonist activity at ERalpha in human MCF7 cells assessed as decrease in estradiol-induced TFF1 mRNA expression level at 0.25 to 10 uM measured after 24 hrs by RT-PCR analysis. Format: cell-based. The conditions noted are these: filed as antagonist, dose 0.25-10 µM. A digest of the protocol:
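MCF-7 cells stimulated with estradiol, then co-incubated 24 h with compound at 0.25, 0.5, 1 and 10 µM. RNA was reverse-transcribed and GREB1 or TFF1 measured by SYBR Green qPCR: 95 °C 10 min, then 40 cycles of 95 °C 5 s, 60 °C 60 s, 95 °C 15 s. Normalised to GAPDH, ΔΔCT method.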

The target in a further series is T2, Estrogen receptor (Homo sapiens, UniProt P03372).
T2 sequence (P03372 whole entry): T1 sequence (whole entry)
Kind of series: Induction of ERalpha activity in human ishikawa cells assessed as induction of cell proliferation at 156 to 5000 nM measured after 3 days. The conditions noted are these: 72 h, 5 µM, dose 156-5000 nM, time 3 day. It counts as cell-based.

For series [5], the system named is MCF7. In words: Induction of apoptosis in human MCF7 cells assessed as early apoptotic cells at 1 uM incubated for 24 hrs by AnnexinV-FITC/propidium iodide staining based flow cytometric analysis (reference value: 0.8%). Format: functional. A general note: In flow cytometry, cells or beads pass a laser one at a time.
In series [6] the test system is MCF7. In words: Induction of apoptosis in human MCF7 cells assessed as necrotic cells at 1 uM incubated for 24 hrs by AnnexinV-FITC/propidium iodide staining based flow cytometric analysis (reference value: 0.4%). It counts as functional.
The test system of series [7] is MCF7. In words: Induction of apoptosis in human MCF7 cells assessed as live cells at 5 uM incubated for 24 hrs by AnnexinV-FITC/propidium iodide staining based flow cytometric analysis (reference value: 98.1%). Format: functional.
The subject of series [8] is MCF7. Kind of series: Induction of apoptosis in human MCF7 cells assessed as early apoptotic cells at 5 uM incubated for 24 hrs by Annexin-V-FITC/propidium iodide staining based flow cytometric analysis (reference value: 0.8%). It counts as functional.
Series [9] relates to MCF7. In words: Induction of apoptosis in human MCF7 cells assessed as late apoptotic cells at 5 uM incubated for 24 hrs by AnnexinV-FITC/propidium iodide staining based flow cytometric analysis (reference value: 0.7%). Format: functional.
The subject of series [10] is MCF7. Kind of series: Induction of apoptosis in human MCF7 cells assessed as necrotic cells at 5 uM incubated for 24 hrs by AnnexinV-FITC/propidium iodide staining based flow cytometric analysis (reference value: 0.4%). It counts as functional.
Series [11] concerns MCF7. In words: Induction of apoptosis in human MCF7 cells assessed as live cells at 10 uM incubated for 24 hrs by AnnexinV-FITC/propidium iodide staining based flow cytometric analysis (reference value: 98.1%). Format: functional.
Series [12] has as its system MCF7. In words: Induction of apoptosis in human MCF7 cells assessed as late apoptotic cells at 10 uM incubated for 24 hrs by AnnexinV-FITC/propidium iodide staining based flow cytometric analysis (reference value: 0.7%). Format: functional.
Series [13] has as its system MCF7. Kind of series: Induction of apoptosis in human MCF7 cells assessed as necrotic cells at 10 uM incubated for 24 hrs by AnnexinV-FITC/propidium iodide staining based flow cytometric analysis (reference value: 0.4%). Format: functional.
Series [14] relates to MCF7. Kind of series: Cell cycle arrest in human MCF7 cells assessed as accumulation at G0/G1 phase at 1 uM measured after 48 hrs by propidium iodide staining based flow cytometric analysis (reference value: 24.44%). It counts as functional.
The subject of series [15] is MCF7. Kind of series: Cell cycle arrest in human MCF7 cells assessed as accumulation at G2/M phase at 1 uM measured after 48 hrs by propidium iodide staining based flow cytometric analysis (reference value: 12.24%). It counts as functional.
In series [16] the test system is MCF7. Kind of series: Cell cycle arrest in human MCF7 cells assessed as accumulation at G2/M phase at 5 uM measured after 48 hrs by propidium iodide staining based flow cytometric analysis (reference value: 12.24%). It counts as functional.
For series [17], the system named is MCF7. In words: Cell cycle arrest in human MCF7 cells assessed as accumulation at S phase at 10 uM measured after 48 hrs by propidium iodide staining based flow cytometric analysis (reference value: 63.32%). It counts as functional.
Series [18] deals with MCF7. In words: Cell cycle arrest in human MCF7 cells assessed as accumulation at G2/M phase at 10 uM measured after 48 hrs by propidium iodide staining based flow cytometric analysis (reference value: 12.24%). It counts as functional.
Series [19] can be described thus: Lipophilicity, logD of compound. The settings on record: octanol/water. Format: physicochemical.
Series [20] can be described thus: Half life in rat plasma. It counts as ADME, cell-free.
The nature of series [21]: Half life in rat liver microsomes. It counts as ADME, Microsome.

Active and inactive are the calls of the source. No cut-off for these calls is given here.

As usually defined, the IC50 is the concentration needed to halve the response being measured. As usually defined, the logD is the decadic logarithm of the distribution of all forms, ionised or not, between an organic phase and buffer at a given pH. A high value points to a more lipophilic compound. Usually half-life stands for the time in which the quantity being followed falls by half. A lower half-life goes with rapid decline. In the case of `O=C(/C=C/CNCCOc1ccc(Oc2c(-c3ccc(F)cc3)sc3cc(O)ccc23)cc1)N1CCC1`, the inhibition entry in the series with MCF7 [1] and in the series on MCF7 [3] was “Active” each time. Also, the IC50 in the series with MCF7 [2] is 7.34 µM; in the series with Ishikawa, 6.56 µM; in the series on MDA-MB-231 it was greater than 50 µM. In addition, in series [4], the inhibition result is “Dose-Dependent Effect”. Also, the Activity result is on record as “Not Active” at Estrogen receptor; 0.8% in the series on MCF7 [5]; 0.2% in the series on MCF7 [6]; 87.9% in the series with MCF7 [7]; 5.3% with MCF7 [8]; 6.4% in the series on MCF7 [9]. The Activity in the series on MCF7 [10] is 0.4%; in the series with MCF7 [11], 73.6%; in the series with MCF7 [12], 13.2%; in the series on MCF7 [13] it was 0.5%; with MCF7 [14], 31.21%; in the series on MCF7 [15], 17.36%. In addition, the Activity with MCF7 [16] is given as 15.48%; with MCF7 [17], 38.75%; in the series with MCF7 [18], 18.3%. For the same molecule, the logD in series [19] was determined as 1.67. Besides, the half-life in series [20] worked out at 17 h; in series [21] it was 0.636 h.

These data come from ChEMBL document CHEMBL4837222, “Design and synthesis of novel benzothiophene analogs as selective estrogen receptor covalent antagonists against breast cancer” (Eur J Med Chem, 2021).
